Source: PubChem BioAssay (several laboratories)
A selection: hits, their analogues and other compounds. The true share with any hit is near 2.7%.
NR2E3 ag-1: inhibitors of NR2E3-RetCOR corepressor binding, primary screen, NR2E3 agonist project, biochemical, TR-FRET, GST-NR2E3, biotin-RetCOR | AID 2300, 2010 | Photoreceptor-specific nuclear receptor (Homo sapiens), Q9Y5X4 | 1536-well | inhibition of corepressor binding, % at 4.78 µM | 320,000 compounds, 0.12% hits;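 active means percent inhibition above the cutoff of mean plus 3 SD of all tested compounds, set per screening campaign, cut at about 20% in these data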;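 further: 0% = DMSO wells and 100% = biotin wells as full block of FRET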
Target sequence (Q9Y5X4 whole entry, looked up): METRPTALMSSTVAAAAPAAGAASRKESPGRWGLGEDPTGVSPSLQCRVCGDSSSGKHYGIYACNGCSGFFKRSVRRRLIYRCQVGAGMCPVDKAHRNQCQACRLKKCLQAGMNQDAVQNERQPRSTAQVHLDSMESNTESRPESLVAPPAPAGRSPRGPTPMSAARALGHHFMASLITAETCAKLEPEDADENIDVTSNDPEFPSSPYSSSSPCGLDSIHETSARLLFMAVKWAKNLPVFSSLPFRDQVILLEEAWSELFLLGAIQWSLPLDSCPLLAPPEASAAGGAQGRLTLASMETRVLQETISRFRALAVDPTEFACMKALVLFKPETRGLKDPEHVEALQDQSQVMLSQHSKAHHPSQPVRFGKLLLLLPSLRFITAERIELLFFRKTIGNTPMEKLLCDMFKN
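Test system – NR2E3–RetCOR corepressor complex · Quantity – NR2E3 fusion 1.35 nM · Buffer or medium – Tris pH 7.5 · Incubation – Compound–protein incubation for 5 h at 4 °C · Technique – TR-FRET, Eu(K)-anti-GST donor, streptavidin-D2 acceptor, ex 340, em 617/671 nm · Evaluation – percent inhibition of 671/617 nm emission ratio versus biotin and DMSO controls · Plate – 1536-well format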
Rev-erbA mod: modulators of Rev-erb alpha DNA binding, primary screen, biochemical, FITC-DNA, fluorescence polarization, uHTS; Nuclear receptor subfamily 1 group D member 1 (Homo sapiens), P20393; Rev-erbα–FITC-DNA binding, 90 min; activity, % at 10 µM; 370,000 compounds, 0.79% hits; AID 1259318, 2017;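 active means activity above about 14%, limit read from the data; passing the limit was not always enough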;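 further: 0% = DMSO wells with 35 nM protein and 100% = DMSO wells with 750 nM protein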
MC4R antag cAMP: MC4R antagonists of cAMP signaling, primary screen, cell-based, TR-FRET, antagonist arm of biased-ligand search; Melanocortin receptor 4 (Homo sapiens), P32245; MC4R-expressing cells, MTII-stimulated cAMP, LANCE TR-FRET; inhibition, % at 6.5 µM; 360,000 compounds, 0.48% hits; AID 540295, 2011;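 active means inhibition above its plate's cutoff, the mean of tested wells on that plate plus 3 SD, cut at about 29% in these data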;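 further: 0% = Melanotan II alone and 100% = Melanotan II plus saturating MCL0020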
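Material – human MC4R-expressing U2OS cells · Repeats – no replicates · Detection – TR-FRET with Eu-cAMP and labeled anti-cAMP, 671 nm · Times – compound 30 min, challenge 1 h, detection 1 h · Compound – single nominal compound dose of 6.5 µM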
MC4R ag barr: MC4R agonists recruiting beta-arrestin, primary screen, cell-based, luminescence, agonist arm of biased-ligand search; U2OS MC4R beta-arrestin complementation; percent of melanotan II response, DMSO zero; 360,000 compounds, 0.98% hits; AID 540308, 2011; Melanocortin receptor 4 (Homo sapiens), P32245; activation, % at 8.9 µM;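 active means activation above a per-plate cutoff, the mean activation of sample wells on that plate plus 3 SD, cut at about 8% in these data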
NR2E3 ag-2: NR2E3 agonists in two-hybrid cells, primary screen, cell-based, luminescence, CHO-S, Gal4-NCOR/VP16-NR2E3. AID 602229, 2012. Photoreceptor-specific nuclear receptor (Homo sapiens), Q9Y5X4. luciferase. 360,000 compounds, 0.35% hits. inhibition of corepressor binding, % at 3.98 µM;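 active means inhibition above the mean of all tested compounds plus 3 SD, cut at about 70% in these data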;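 further: 0% = DMSO with NR2E3 transfected cells and 100% = cells lacking NR2E3 construct; higher means lower luciferase signal from less NR2E3 corepressor binding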
PG9 binder: binders of HIV-1 gp120 antibody PG9, primary screen, biochemical, TR-FRET | inhibition, % at 6.7 µM | AID 624416, 2012 | TR-FRET gp120-PG9 antibody binding | 360,000 compounds, 0.43% hits | HIV-1 gp120 / PG9 antibody interaction; in the data active means inhibition above about 8.5%
MC4R barr conf: MC4R beta-arrestin agonists, retest, confirmation, cell-based, luminescence, U2OS | shares compounds with MC4R ag barr | U2OS MC4R beta-arrestin recruitment; scaled DMSO 0%, Melanotan II 100% | 2,400 compounds, 31% hits | activation, % at 8.9 µM;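 active means mean activation across replicates above the hit cutoff set in the earlier primary screen, cut at about 8% in these data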
MOR-DOR barr ag: agonists of MOR-DOR heterodimerization, counter-screen for MC4R biased agonist project, cell-based, luminescence | shares compounds with MC4R ag barr | U2OS PathHunter beta-arrestin, beta-gal luminescence; percent of deltorphin B response, DMSO zero | activation, % at 9.2 µM | 2,400 compounds, 5.8% hits | AID 602194, 2012;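 active means mean activation across replicates exceeds the hit threshold derived in the earlier primary screen, cut at about 18% in these data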;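 further: 100% = deltorphin B at 0.9 µM final and 0% = DMSO alone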
* marks the source's active call; other numbers are inactive results; x = no result given.

SMILES	NR2E3 ag-1	Rev-erbA mod	MC4R antag cAMP	MC4R ag barr	NR2E3 ag-2	PG9 binder	MC4R barr conf	MOR-DOR barr ag
CC(OC(=O)c1cc2sccc2n1C)C(=O)NCc1ccc2c(c1)OCO2 (centres undefined)	2	4	10	13*	1	0	-1	2
CCOC(=O)c1c(NC(=O)CN2CCCc3ccccc32)sc(C(C)=O)c1C	-1	9	4	23*	-5	0	2	2
O=C(COc1ccc(Cl)cc1Cl)NC(=O)c1ccccc1	-3	1	-8	10*	-2	-1	1	7
O=C(CSc1nc(-c2ccccc2)cc(C(F)(F)F)n1)NCc1cccs1	-1	3	x	x	x	3	x	x
COc1ccc(OCC(O)Cn2c(=N)n(Cc3ccccc3)c3ccccc32)cc1 (centres undefined)	-2	1	-2	0	-22	-1	x	x
CN(C)C(=O)c1ccc(NC(=O)COC(=O)C2=COCCO2)cc1	-1	-6	17	-3	-11	0	x	x
O=C(CSc1ccccc1F)NC(=O)c1ccc(Cl)cc1	x	-4	4	10*	-12	2	5	2
CC(=O)c1c(C)nc(Nc2nc3ccccc3s2)nc1C	2	11	0	1	-96	5	x	x
O=C1[C@H]2[C@H](C=CC[C@H]2C(=O)N2CCN(c3ccccc3)CC2)CCN1Cc1ccccc1	-1	0	1	0	17	2	x	x
CC(C)CC(N)c1csc(NC(=O)C(c2ccccc2)c2ccccc2)n1 (centres undefined)	x	-1	-1	13*	16	1	16*	24*
COc1ccc(-c2cc(-c3ccccc3)nc3ncnn23)cc1	6	-1	13	-1	-16	-1	x	x
Cc1[nH]c2ccccc2c1C(=O)CSc1nc2ccccc2[nH]1	1	3	0	2	-49	0	x	x
O=C(O)CCCC(=O)N1CCN(c2nc(-c3ccccc3)c3ccccc3n2)CC1	-2	-4	9	1	-10	0	x	x
COc1ccc(N2C(=O)CC(NNC(=O)c3cc(C)oc3C)C2=O)cc1 (centres undefined)	-2	-2	2	-1	-12	-1	x	x
COc1cccc(C(=O)NCc2ccc(-c3nc4ccccc4s3)cc2)c1	4	6	0	30*	-117	0	2	4
COc1ccc(OC)c(NC(=O)Nc2nc(C(N)CCc3ccccc3)cs2)c1 (centres undefined)	x	-10	5	11*	17	3	36*	20*
Oc1ccccc1CNc1ccc2c(c1)OCCO2	-3	3	21	-1	-8	-3	x	x
Cc1ccc2cc(CN(CC3CCCO3)C(=S)NCc3ccco3)c(=O)[nH]c2c1C (centres undefined)	0	-7	10	0	-15	0	x	x
CN(Cc1ccco1)Cc1ccc(O)c2ncccc12	x	x	-18	-1	-19	x	x	x
NC(=O)c1c(NC(=O)C2COc3ccccc3O2)sc2c1CCN(Cc1ccccc1)C2 (centres undefined)	-15	4	21	14*	-12	-70	1	5
CC(C)OCCCN1CN(S(=O)(=O)c2ccc(Cl)cc2)c2nc3ccccc3nc21	0	6	-2	0	-23	2	x	x
Cc1cccnc1NC(=O)c1ccco1	x	7	6	1	-19	-1	x	x
O=c1[nH]cccc1-c1nc2ccccc2n1Cc1ccccc1F	-1	-6	13	0	-2	0	x	x
O=C(CCCCCn1c(=S)[nH]c2ccccc2c1=O)NCc1ccc2c(c1)OCO2	4	4	15	10*	-20	5	2	2
O=C(NC(Cc1ccc(O)cc1)C(=O)O)c1ccco1 (centres undefined)	5	5	-6	-1	13	-2	x	x
SMILES	NR2E3 ag-1	Rev-erbA mod	MC4R antag cAMP	MC4R ag barr	NR2E3 ag-2	PG9 binder	MC4R barr conf	MOR-DOR barr ag
Cc1ccc(NC(=O)c2ccc(OC(=O)CCN3C(=O)c4ccccc4C3=O)cc2)cc1	1	-7	6	12*	-37	-1	2	3
Cc1ccc(NS(=O)(=O)c2ccc(-n3cccn3)cc2)cc1Cl	x	-1	13	13*	4	-1	0	8
O=C(CNc1ccccc1F)Nc1cc(S(=O)(=O)N2CCCCC2)ccc1Cl	3	4	2	-2	-19	3	x	x
CCOC(=O)c1c(-c2ccc(C)o2)csc1NC(=O)COC(=O)c1ccc(NC(N)=O)cc1	-7	4	26	24*	-16	8	6	3
Clc1ccc(Cn2ncc3c(N4CCN(c5ccccc5)CC4)ncnc32)cc1	x	3	25	11*	-16	-1	17*	12
Cc1ccc(C(C2=C(O)CC(C)(C)CC2=O)C2C(=O)CC(C)(C)CC2=O)s1 (centres undefined)	-1	0	13	-1	7	0	x	x
Cc1ccc(C(C)C)cc1C(=O)CC1(O)C(=O)N(C)c2ccccc21 (centres undefined)	4	1	7	2	-20	-1	x	x
Cc1ccc(CSc2nnc(SCC(=O)N/N=C/c3c[nH]c4ccccc34)s2)cc1	x	-29	-8	12*	-7	0	13*	18*
Cc1ccc(C)c(OCC(=O)Nc2nonc2NC(=O)COc2cc(C)ccc2C)c1	5	0	-10	19*	-17	0	7	7
